IC50, MST and survival data for 12 compounds are collected here from ChEMBL document CHEMBL1125595 (1991).

Assay [1] relates to MRC5. Description: Antiviral activity determined by plaque reduction assay of HCMV (AD-169) in MRC-5 cells. It counts as functional. Conditions: Homo sapiens, read-out: ID50 (the source's name). The procedure, abridged:
(§1)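 Plaque reduction assay: HSV strains in Vero cells and HCMV in MRC-5 cells. ID50 is the dose giving a 50% fall in plaque numbers relative to untreated controls.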

The subject of assay [2] is Vero. The assay is described as follows: Antiviral activity determined by plaque reduction assay of HSV-2 (G) in vero cells. It counts as functional. Conditions: Chlorocebus sabaeus, read-out: ID50 (the source's name). The procedure, abridged: as §1
The test system of assay [3] is Vero. The assay is described as follows: Anticellular activity was determined by cell proliferation assay in vero cells. The settings on record: Chlorocebus sabaeus, read-out: ID50 (the source's name).
The test system of assay [4] is Vero. The assay is described as follows: Antiviral activity determined by plaque reduction assay of HSV-1 (BWS) in vero cells. The assay is classed as functional. The settings on record: Chlorocebus sabaeus, read-out: ID50 (the source's name). The method in brief:
as §1

The test system of assay [5] is Mus musculus. Description: Compound tested for its effect on mean survival time in mice against HSV-1(BWS) at a dose of 300 mg/kg. It counts as functional. The procedure, abridged:
(§2)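 Female Swiss-Webster mice of about 20 g were infected intraperitoneally with 5 × 10^4 PFU HSV-1 (BWS). Compound was given intraperitoneally twice daily for 5 consecutive days, starting 3 h postinfection. A saline placebo group served as control. Deaths were recorded for 21 days, and survivors and mean survival time in days were taken at the day-21 endpoint.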

Assay [6] concerns Mus musculus. The assay is described as follows: Antiviral activity in terms of percentage survival at a dose of 100 mg/kg after intraperitoneal inoculation of HSV-1(BWS) in mice (9/10). The assay is classed as functional. The settings on record: ip. The procedure, abridged: as §2
In assay [7] the test system is Mus musculus. Description: Antiviral activity in terms of percentage survival at a dose of 300 mg/kg after intraperitoneal inoculation of HSV-1(BWS) in mice (10/10). Conditions: ip. It counts as functional. The procedure, abridged: as §2
Assay [8] relates to Mus musculus. Description: Compound tested for its effect on mean survival time in mice against HSV-1(BWS) at a dose of 100 mg/kg. It counts as functional. The method in brief:
as §2

Assay [9] has as its system Mus musculus. The assay is described as follows: Antiviral activity in terms of percentage survival at a dose of 100 mg/kg after intraperitoneal inoculation of HSV-1(BWS) in mice (7/10). The assay is classed as functional. The settings on record: ip. The procedure, abridged: as §2
In assay [10] the test system is Mus musculus. Description: Antiviral activity in terms of percentage survival at a dose of 300 mg/kg after intraperitoneal inoculation of HSV-1(BWS) in mice (6/7). The assay is classed as functional. The settings on record: ip. The procedure, abridged: as §2

Values after ≈ are worked out from the molar mass of the structure shown. A value given as a limit tells only on which side of the number the result lay.

`N.Nc1ncnc2c1ncn2CC(CO)CCP(=O)(O)O` (configuration not stated): the IC50 in [1], in assay [2] and in assay [3] was above 100 µg/mL in each case.

`N.Nc1ccn(CC(CO)CCP(=O)(O)O)c(=O)n1` (configuration not stated): the IC50 in [1], in assay [2] and in assay [3] was above 100 µg/mL throughout.

Consider `CC(OCn1cnc2c(O)nc(N)nc21)OCP(=O)(O)O` (configuration not stated), for which the IC50 in [1], in assay [2], in assay [3] and in assay [4] was above 100 µg/mL in each case.

Turning to `Cc1cn(COCOCP(=O)([O-])[O-])c(=O)[nH]c1=O.[Na+].[Na+]`, the IC50 in assay [1], in assay [2], in assay [3] and in assay [4] was above 100 µg/mL in each case.

`Nc1nc(O)c2ncn(COC(CO)OCP(=O)([O-])[O-])c2n1.[Na+].[Na+]` (configuration not stated): the IC50 in assay [1] is 0.9 µg/mL; in assay [2], 8.2 µg/mL; in [3], above 100 µg/mL; in assay [4] it was 3.3 µg/mL.

In the case of `Nc1ccn(COCOCP(=O)([O-])[O-])c(=O)n1.[Na+].[Na+]`, the IC50 in [1], in assay [2], in assay [3] and in assay [4] was above 100 µg/mL throughout.

In the case of `Nc1nc(O)c2ncn(COCOCP(=O)([O-])[O-])c2n1.[Na+].[Na+]`, the MST in assay [5] stood at 21 days; in assay [8] it was 20.4 days. In assay [6], this compound registered a survival at 100 mg/kg of 90%. The IC50 is 5 µg/mL in assay [1], 11 µg/mL in assay [2], above 100 µg/mL in assay [3] and 2.6 µg/mL in assay [4]. In addition, the survival at 300 mg/kg in [7] was 100%.

In the case of `Nc1ncnc2c1ncn2COCOCP(=O)([O-])[O-].[Na+].[Na+]`, the IC50 in assay [1], in assay [2], in assay [3] and in [4] was above 100 µg/mL throughout.

On to `COC(CO)OCn1cnc2c(O)nc(N)nc21` (configuration not stated), for which the IC50 in [1], in assay [2], in assay [3] and in assay [4] was above 100 µg/mL in each case.

Regarding `N.Nc1nc(O)c2ncn(CC(CO)CCP(=O)(O)O)c2n1` (configuration not stated), the IC50 in assay [1], in [2] and in [3] was above 100 µg/mL throughout.

The compound `Nc1nc2c(ncn2COCCO)c(=O)[nH]1` [ACYCLOVIR] had a survival at 100 mg/kg in [9] of 70%. Besides, the MST in [5] turned out to be 20 days. For the same compound, the IC50 is 38.4 µg/mL (≈ 171 µM) in assay [1], 2.4 µg/mL (≈ 10.7 µM) in assay [2], above 100 µg/mL in assay [3] and 0.5 µg/mL (≈ 2.22 µM) in [4]. The compound also returned a survival at 300 mg/kg in assay [10] of 86%.

Regarding `Nc1nc2c(ncn2CCOCP(=O)(O)O)c(=O)[nH]1` [GS-438], the IC50 was 0.04 µg/mL (≈ 0.138 µM) in assay [1], 0.69 µg/mL (≈ 2.39 µM) in assay [2], 5 µg/mL (≈ 17.3 µM) in assay [3] and 0.08 µg/mL (≈ 0.277 µM) in assay [4].
